{"source": "ChEMBL document CHEMBL3627704", "about": "“Synthesis, quorum sensing inhibition and docking studies of 1,5-dihydropyrrol-2-ones” (Bioorg Med Chem, 2015)", "note": "Active and inactive are the calls of the source. The calls are words filed in the database; no cut-off is given here.", "data": [{"test_system": "Escherichia coli", "assay": "Inhibition of quorum sensing in Escherichia coli JB357 expressing green fluorescent protein assessed as reduction of OHHL-induced GFP expression after 2 hrs by fluorescence assay relative to OHHL", "procedure,_shortened": "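E. coli JB357 carrying Vibrio fischeri luxR-PluxI-gfp(ASV) reporter; OHHL at final 10, 20, 50 or 100 nM in culture medium, triplicate wells, with dihydropyrrol-2-one at 0–10 mg/mL. Incubated 2 h at 37 °C; GFP fluorescence read relative to solvent control (100%). ID40 taken for each OHHL level and plotted against OHHL. AIC40 is the gradient of the fit forced through origin (inhibitor mol : OHHL mmol).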", "values": [{"smiles": "CCCCCCC1=CC(=C(Br)Br)N(CCCC)C1=O", "inhibition": "inactive"}, {"smiles": "O=C1C=C(Br)/C(=C/Br)N1c1ccccc1", "inhibition": "inactive"}, {"smiles": "CCCCCC(Br)C1=CC(=C(Br)Br)N(c2ccccc2)C1=O", "note": "(stereo unspecified)", "inhibition": "inactive"}, {"smiles": "CCCCCCC1=CC(=C(Br)Br)N(Cc2ccccc2)C1=O", "Ratio": 140}, {"smiles": "CCCC(Br)C1=CC(=C(Br)Br)N(c2ccccc2)C1=O", "note": "(stereo unspecified)", "Ratio": 1.95}, {"smiles": "CCCCCCN1C(=O)C=C(Br)C1=C(Br)Br", "inhibition": "inactive"}, {"smiles": "O=C1C=C(Br)C2(CBr)OCCN3C(=O)C=C(Br)C3(CBr)OCCN12", "note": "(stereo unspecified)", "Ratio": 78}, {"smiles": "CCCCCCCCCCCCN1C(=O)C=C(Br)C1=C(Br)Br", "inhibition": "inactive"}, {"smiles": "CCCCCCC1=C(Br)/C(=C/Br)N(CCCC)C1=O", "inhibition": "inactive"}, {"smiles": "CCCCCCCCN1C(=O)C=C(Br)C1=C(Br)Br", "inhibition": "inactive"}, {"smiles": "CCCC(Br)C1=CC(=C(Br)Br)N(Cc2ccccc2)C1=O", "note": "(stereo unspecified)", "inhibition": "inactive"}, {"smiles": "CCCCCCCCN1C(=O)C=C(Br)/C1=C/Br", "Ratio": 20}, {"smiles": "CCCCCCCCCCCCN1C(=O)C=C(Br)/C1=C/Br", "inhibition": "inactive"}, {"smiles": "CCCCCC(Br)C1=CC(=C(Br)Br)N(Cc2ccccc2)C1=O", "note": "(stereo unspecified)", "inhibition": "inactive"}, {"smiles": "CCCCC1=CC(=C(Br)Br)N(Cc2ccccc2)C1=O", "Ratio": 220}, {"smiles": "CCCCC1=CC(=C(Br)Br)N(c2ccccc2)C1=O", "Ratio": 97}, {"smiles": "CCCC(O)C1=CC(=C(Br)Br)N(c2ccccc2)C1=O", "note": "(stereo unspecified)", "inhibition": "inactive"}, {"smiles": "CCCCCCN1C(=O)C=C(Br)/C1=C/Br", "inhibition": "inactive"}, {"smiles": "O=C1C=C(Br)/C(=C/Br)N1Cc1ccccc1", "Ratio": 26}, {"smiles": "CCCCN1C(=O)C=C(Br)/C1=C/Br", "Ratio": 19}, {"smiles": "CCCCC1=C(Br)/C(=C/Br)N(CCCC)C1=O", "Ratio": 279}, {"smiles": "CCCCC1=C(Br)/C(=C/Br)N(c2ccccc2)C1=O", "inhibition": "inactive"}, {"smiles": "CCCCCCC1=CC(=C(Br)Br)N(c2ccccc2)C1=O", "Ratio": 248}, {"smiles": "CCCCN1C(=O)C=C(Br)C1=C(Br)Br", "inhibition": "inactive"}, {"smiles": "CCCCC1=CC(=C(Br)Br)N(c2ccc(C)cc2)C1=O", "inhibition": "inactive"}, {"smiles": "CC(C)CN1C(=O)C=C(Br)C1=C(Br)Br", "Ratio": 65}, {"smiles": "O=C1C=C(Br)C2(CBr)OCCCN3C(=O)C=C(Br)C3(CBr)OCCCN12", "note": "(stereo unspecified)", "Ratio": 112}, {"smiles": "CCCCC1=C(Br)/C(=C/Br)N(Cc2ccccc2)C1=O", "inhibition": "inactive"}, {"smiles": "CCCCCC(O)C1=CC(=C(Br)Br)N(c2ccccc2)C1=O", "note": "(stereo unspecified)", "inhibition": "inactive"}, {"smiles": "CCCCCCC1=C(Br)/C(=C/Br)N(Cc2ccccc2)C1=O", "inhibition": "inactive"}, {"smiles": "O=C1C=C(Br)C(=C(Br)Br)N1Cc1ccccc1", "Ratio": 150}, {"smiles": "CCCCC1=CC(=C(Br)Br)N(CCCC)C1=O", "inhibition": "inactive"}, {"smiles": "CCCCCC(O)C1=CC(=C(Br)Br)N(Cc2ccccc2)C1=O", "note": "(stereo unspecified)", "inhibition": "inactive"}, {"smiles": "CCCC(O)C1=CC(=C(Br)Br)N(Cc2ccccc2)C1=O", "note": "(stereo unspecified)", "inhibition": "inactive"}, {"smiles": "CCCCCCC1=C(Br)/C(=C/Br)N(c2ccccc2)C1=O", "inhibition": "inactive"}, {"smiles": "CC(C)CN1C(=O)C=C(Br)/C1=C/Br", "inhibition": "inactive"}]}]}
